Key:
Liver microsome [1] = experiment: Ratio of drug metabolism in […] to drug metabolism in rat hepatocytes at 10 uM after 4 hrs of incubation by HPLC-MS/MS analysis; type: ADME, cell-based, Hepatocyte
Liver microsome [2] = experiment: Drug metabolism in rat liver microsomes assessed as (Z)-N'-hydroxy-6-(5-(5-((Z)-N'-methoxycarbamimidoyl)pyridin-2-yl)furan-2-yl nicotinimidamide formation measured per mg of protein by HPLC-MS/MS analysis; type: ADME
How it was run: (§1)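 M1 formation kinetics: HLM or RLM (0.5 mg/mL) in phosphate pH 7.4 with MgCl2, DB868 0.1–100 µM, started with 2 mM NADPH. Run 5 min (HLM) or 10 min (RLM) under initial-rate conditions (<20% consumption) in triplicate. Quantified by HPLC/MS/MS with d6-DB868 internal standard. Fitted to a one-enzyme (HLM) or two-enzyme (RLM) Michaelis–Menten model; Clint = Vmax/Km.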

Cytochrome P450 4F2 = target: T1, Cytochrome P450 4F2 (Homo sapiens, UniProt P78329); experiment: Prodrug conversion assessed as human recombinant CYP4F2-mediated (Z)-N'-hydroxy-6-(5-(5-((Z)-N'-methoxycarbamimidoyl)pyridin-2-yl)furan-2-yl) nicotinimidamide formation at 5 uM after 180 mins incubation by HPLC-UV chromatogram; type: ADME; settings: recombinant enzyme, 15 min, in the assay text read “15 mins” for “180 mins”
T1 sequence (P78329 whole entry): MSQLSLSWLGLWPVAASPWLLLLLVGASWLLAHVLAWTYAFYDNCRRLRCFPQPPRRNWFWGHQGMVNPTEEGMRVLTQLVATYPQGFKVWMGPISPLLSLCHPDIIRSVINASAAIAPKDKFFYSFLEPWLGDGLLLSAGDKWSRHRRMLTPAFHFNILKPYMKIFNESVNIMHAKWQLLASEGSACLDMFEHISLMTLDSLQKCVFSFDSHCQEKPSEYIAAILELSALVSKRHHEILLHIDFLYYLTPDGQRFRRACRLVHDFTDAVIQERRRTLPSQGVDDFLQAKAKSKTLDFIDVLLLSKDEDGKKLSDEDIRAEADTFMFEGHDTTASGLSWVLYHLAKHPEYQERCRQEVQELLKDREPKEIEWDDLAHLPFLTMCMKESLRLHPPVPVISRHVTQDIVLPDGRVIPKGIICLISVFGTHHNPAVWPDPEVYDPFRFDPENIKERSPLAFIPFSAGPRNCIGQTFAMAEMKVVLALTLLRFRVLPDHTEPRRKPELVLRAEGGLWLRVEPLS
How it was run: (§2)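 Insect-cell-expressed human or rat P450 (with NADPH-P450 reductase, some also with cytochrome b5) at 0.1 pmol/µL in 100 mM potassium phosphate pH 7.4 with 10 mM MgCl2. DB868 (for M1) or M1 (for M2) was added at 5 µM (0.5% DMSO) and started with 2 mM NADPH. Stopped after 15 min with ice-cold acetonitrile, then HPLC-UV. Duplicate incubations.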

Liver microsome [3] = experiment: Drug metabolism in human liver microsomes assessed as (Z)-N'-hydroxy-6-(5-(5-((Z)-N'-methoxycarbamimidoyl)pyridin-2-yl)furan-2-yl nicotinimidamide formation measured by HPLC-MS/MS analysis; type: ADME; how it was run: as §1
[4] = tested on: Trypanosoma brucei rhodesiense; experiment: Antitrypanosomal activity against Trypanosoma brucei rhodesiense STIB900 infected po dosed mouse model; type: functional
[5] = Drug metabolism in sandwich-cultured rat hepatocytes assessed as (Z)-N'-hydroxy-6-(5-(5-((Z)-N'-methoxycarbamimidoyl)pyridin-2-yl)furan-2-yl)nicotinimidamide at 10 uM after 4 hrs of incubation by HPLC-MS/MS analysis; type: ADME, cell-based, Hepatocyte
How it was run: (§3)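 Sandwich-cultured hepatocytes were used on day 5 (human) or day 4 (rat) and rinsed with warm phenol-red-free DMEM. They were then exposed to 10 µM DB868 (0.1–0.2% DMSO) at 37°C. Medium and methanol/water cell lysates were collected at 0.5, 2, 4 and 24 h. Analytes were quantified by HPLC/MS/MS with deuterated internal standards; protein by Bradford. Replicates: 6 (human) or 4 (rat).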

[6] = Drug metabolism in sandwich-cultured human hepatocytes assessed as DB829 at 10 uM after 24 hrs of incubation by HPLC-MS/MS analysis; type: ADME, cell-based, Hepatocyte; how it was run: as §3
Hepatocyte = experiment: Biotransformation in sandwich-cultured human hepatocytes assessed as depletion of compound at 10 uM after 4 hrs of incubation by HPLC-MS/MS analysis; type: ADME, cell-based; how it was run: as §3
[7] = Drug metabolism in sandwich-cultured rat hepatocytes assessed as DB829 at 10 uM after 24 hrs of incubation by HPLC-MS/MS analysis; type: ADME, cell-based, Hepatocyte; how it was run: as §3
Liver microsome [8] = experiment: Drug metabolism in rat liver microsomes assessed as (Z)-N'-hydroxy-6-(5-(5-((Z)-N'-methoxycarbamimidoyl)pyridin-2-yl)furan-2-yl nicotinimidamide formation measured by HPLC-MS/MS analysis; type: ADME; how it was run: as §1
[9] = Drug metabolism in sandwich-cultured rat hepatocytes assessed as fold increase in DB829 at 10 uM after 2 hrs of incubation by HPLC-MS/MS analysis; type: ADME, cell-based, Hepatocyte; how it was run: as §3
Cytochrome P450 1A2 [10] = target: T2, Cytochrome P450 1A2 (Homo sapiens, UniProt P05177); experiment: Prodrug conversion assessed as human recombinant CYP1A2-mediated (3Z,3'Z)-6,6'-(furan-2,5-diyl)bis(N'-hydroxynicotinimidamide) formation at 5 uM after 180 mins incubation by HPLC-UV chromatogram; type: ADME; settings: recombinant enzyme, 15 min, in the assay text read “15 mins” for “180 mins”; how it was run: as §2
T2 sequence (P05177 whole entry): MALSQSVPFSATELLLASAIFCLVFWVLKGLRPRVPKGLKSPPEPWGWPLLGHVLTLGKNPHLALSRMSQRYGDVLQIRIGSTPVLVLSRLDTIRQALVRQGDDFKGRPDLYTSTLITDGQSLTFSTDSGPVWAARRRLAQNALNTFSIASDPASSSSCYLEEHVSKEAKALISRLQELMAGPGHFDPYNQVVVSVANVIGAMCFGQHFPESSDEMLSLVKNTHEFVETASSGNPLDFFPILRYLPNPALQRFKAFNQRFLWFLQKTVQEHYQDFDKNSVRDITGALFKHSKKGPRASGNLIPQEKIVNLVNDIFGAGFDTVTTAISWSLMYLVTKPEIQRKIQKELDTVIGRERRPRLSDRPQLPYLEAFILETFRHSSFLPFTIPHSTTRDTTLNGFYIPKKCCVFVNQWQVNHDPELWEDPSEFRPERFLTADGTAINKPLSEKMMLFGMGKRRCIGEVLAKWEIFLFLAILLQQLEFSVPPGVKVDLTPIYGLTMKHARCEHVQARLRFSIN

Cytochrome P450 1A2 [11] = target: T2, Cytochrome P450 1A2; experiment: Prodrug conversion assessed as human recombinant CYP1A2-mediated (Z)-N'-hydroxy-6-(5-(5-((Z)-N'-methoxycarbamimidoyl)pyridin-2-yl)furan-2-yl) nicotinimidamide formation at 5 uM […] by HPLC-UV chromatogram; type: ADME; settings: recombinant enzyme, 3 h
[12] = Drug metabolism in sandwich-cultured rat hepatocytes assessed as (Z)-6-(5-(5-carbamimidoylpyridin-2-yl)furan-2-yl)-N'methoxynicotinimidamide at 10 uM after 4 hrs of incubation by HPLC-MS/MS analysis; type: ADME, cell-based, Hepatocyte; how it was run: as §3
[13] = Drug metabolism in sandwich-cultured human hepatocytes assessed as (Z)-N'-hydroxy-6-(5-(5-((Z)-N'-methoxycarbamimidoyl)pyridin-2-yl)furan-2-yl)nicotinimidamide at 10 uM after 4 hrs of incubation by HPLC-MS/MS analysis; type: ADME, cell-based, Hepatocyte; how it was run: as §3

CO/N=C(\N)c1ccc(-c2ccc(-c3ccc(/C(N)=N/OC)cn3)o2)nc1.Cl
Ratio (Liver microsome [1]): 25 | Vmax (Liver microsome [2]): 12 pmol/min | Drug metabolism (Cytochrome P450 4F2): metabolite_detected | Km (Liver microsome [3]): 11 µM | Activity [4]: 100% | Drug metabolism [5]: metabolite_detected | Drug metabolism [6]: metabolite_detected | Drug metabolism (Hepatocyte): metabolite_detected | Drug metabolism [7]: metabolite_detected | Km (Liver microsome [8]): 0.5 µM | fold change (FC) [9]: 23 | Drug metabolism (Cytochrome P450 1A2 [10]): metabolite_detected | Drug metabolism (Cytochrome P450 1A2 [11]): metabolite_detected | Drug metabolism [12]: metabolite_detected | Drug metabolism [13]: metabolite_detected
